# What was measured:
# [1] = target: T1, Amine oxidase [flavin-containing] A (Homo sapiens, UniProt P21397); test: Inhibition of human recombinant MAOA expressed in BTI-TN-5B1-4 cells assessed as effect on H2O2 production from para-tyramine by fluorimetric method; assay type: cell-based
# T1 sequence (P21397 whole entry): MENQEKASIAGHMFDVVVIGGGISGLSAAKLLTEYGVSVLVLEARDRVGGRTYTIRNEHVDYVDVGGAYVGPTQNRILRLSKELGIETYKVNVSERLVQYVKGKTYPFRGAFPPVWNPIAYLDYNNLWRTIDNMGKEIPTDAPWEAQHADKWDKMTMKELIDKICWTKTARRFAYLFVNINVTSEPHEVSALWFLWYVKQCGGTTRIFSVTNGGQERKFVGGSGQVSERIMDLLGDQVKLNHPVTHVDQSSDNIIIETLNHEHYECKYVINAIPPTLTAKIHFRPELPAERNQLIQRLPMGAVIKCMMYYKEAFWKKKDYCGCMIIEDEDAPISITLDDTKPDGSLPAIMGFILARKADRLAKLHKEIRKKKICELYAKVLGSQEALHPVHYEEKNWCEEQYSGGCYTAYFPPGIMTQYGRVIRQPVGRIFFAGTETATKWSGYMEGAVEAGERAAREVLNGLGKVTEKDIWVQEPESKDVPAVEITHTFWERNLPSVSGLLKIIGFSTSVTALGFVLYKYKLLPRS
# [2] = target: T1, Amine oxidase [flavin-containing] A; test: Inhibition of human recombinant MAOA expressed in BTI-TN-5B1-4 cells assessed as effect on H2O2 production from para-tyramine at 100 uM by fluorimetric method; assay type: cell-based
# Summary of the method: (§1)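 Enzyme and test drug were preincubated 15 min at 37 °C in 0.05 M sodium phosphate, pH 7.4. Final 1 mM p-tyramine, 200 µM Amplex Red and 1 U/mL HRP were then added. Resorufin fluorescence (ex 545/em 590 nm) was read over 15 min, minus enzyme-free background. Top concentration tested was 100 µM.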
# [3] = target: T2, Amine oxidase [flavin-containing] B (Homo sapiens, UniProt P27338); test: Inhibition of human recombinant MAOB expressed in BTI-TN-5B1-4 cells assessed as effect on H2O2 production from para-tyramine at 100 uM by fluorimetric method; assay type: cell-based; summary of the method: as §1
# T2 sequence (P27338 whole entry): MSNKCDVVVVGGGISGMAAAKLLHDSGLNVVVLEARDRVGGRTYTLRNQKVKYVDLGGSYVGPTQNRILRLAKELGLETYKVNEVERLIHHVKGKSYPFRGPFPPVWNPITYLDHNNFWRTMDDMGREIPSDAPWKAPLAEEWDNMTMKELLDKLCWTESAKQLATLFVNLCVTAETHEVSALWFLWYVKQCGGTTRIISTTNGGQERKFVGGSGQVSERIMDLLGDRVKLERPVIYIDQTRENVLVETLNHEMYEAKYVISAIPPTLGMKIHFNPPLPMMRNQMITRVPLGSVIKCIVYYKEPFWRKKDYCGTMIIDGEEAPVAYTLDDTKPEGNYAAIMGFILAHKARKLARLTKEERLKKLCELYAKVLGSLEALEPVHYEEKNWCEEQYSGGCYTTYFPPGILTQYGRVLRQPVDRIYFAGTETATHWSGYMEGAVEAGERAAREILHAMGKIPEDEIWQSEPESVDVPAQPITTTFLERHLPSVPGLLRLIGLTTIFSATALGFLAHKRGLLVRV
# [4] = organism: Homo sapiens; test: Selectivity index, ratio of IC50 for human recombinant MAOA to IC50 for human recombinant MAOB
# [5] = target: T2, Amine oxidase [flavin-containing] B; test: Inhibition of human recombinant MAOB expressed in BTI-TN-5B1-4 cells assessed as effect on H2O2 production from para-tyramine at 1 mM by fluorimetric method; assay type: cell-based
# Summary of the method: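 Drugs preincubated with enzyme 15 min, 37 °C, 0.05 M sodium phosphate pH 7.4. Amplex Red 200 µM, HRP 1 U/mL, p-tyramine 1 mM (final) added. Resorufin fluorescence (ex 545/em 590 nm) read over 15 min at 37 °C, enzyme-free background subtracted.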
IC50 [1] [µM],IC50 [2],SMILES,also measured
14.5,–,Cc1cccc(NC(=O)c2cc3ccccc3oc2=O)c1,–
61.5,–,COc1cc(NC(=O)c2cc3ccccc3oc2=O)cc(OC)c1,–
17.6,–,Cc1cc(C)cc(NC(=O)c2cc3ccccc3oc2=O)c1,–
12.8,–,O=C(Nc1c(F)cccc1F)c1cc2ccccc2oc1=O,–
16,–,CCOC(=O)c1ccc(NC(=O)c2cc3ccccc3oc2=O)cc1,IC50 [3]: Not Active; Ratio IC50 [4]: < 0.16
15.1,–,CC(C)c1ccc(NC(=O)c2cc3ccccc3oc2=O)cc1,–
–,Not Active,O=C(Nc1ccc(O)cc1)c1cc2ccccc2oc1=O,–
15.9,–,Cc1ccc(C)c(NC(=O)c2cc3ccccc3oc2=O)c1,–
14.8,–,CSc1ccc(NC(=O)c2cc3ccccc3oc2=O)cc1,–
–,Not Active,COc1cccc(NC(=O)c2cc3ccccc3oc2=O)c1,–
12.3,–,Cc1ccc(NC(=O)c2cc3ccccc3oc2=O)c(C)c1,–
13.1,–,O=C(Nc1ccccc1)c1cc2ccccc2oc1=O,–
20.6,–,Cc1cccc(NC(=O)c2cc3ccccc3oc2=O)c1C,–
9.45,–,COc1ccc(NC(=O)c2cc3ccccc3oc2=O)cc1OC,–
19.5,–,Cc1ccc(NC(=O)c2cc3ccccc3oc2=O)cc1,–
18.8,–,Cc1ccc(NC(=O)c2cc3ccccc3oc2=O)cc1C,–
9.79,–,Cc1cccc(C)c1NC(=O)c1cc2ccccc2oc1=O,–
9.33,–,CS(=O)(=O)c1ccc(NC(=O)c2cc3ccccc3oc2=O)cc1,–
9.97,–,O=C(O)c1ccc(NC(=O)c2cc3ccccc3oc2=O)cc1,–
13.1,–,O=C(Nc1ccc(F)cc1)c1cc2ccccc2oc1=O,–
52.9,–,COc1cc(NC(=O)c2cc3ccc(OCc4ccccc4)cc3oc2=O)cc(OC)c1,–
–,Not Active,O=C(Nc1cccc(F)c1)c1cc2ccccc2oc1=O,–
–,Not Active,O=C(Nc1cccc(C(F)(F)F)c1)c1cc2ccccc2oc1=O,–
–,Not Active,Cc1cccc(Cl)c1NC(=O)c1cc2ccccc2oc1=O,–
15.7,–,CCc1ccc(NC(=O)c2cc3ccccc3oc2=O)cc1,–
–,Not Active,O=C(NCc1ccccc1)c1cc2ccccc2oc1=O,–
9.67,–,O=C(Cl)c1ccc(NC(=O)c2cc3ccccc3oc2=O)cc1,IC50 [3]: Not Active; Ratio IC50 [4]: < 0.1
–,Not Active,COc1ccc(NC(=O)c2cc3ccccc3oc2=O)cc1,–

# Continued, compound first:
SMILES,IC50 [1] [µM],IC50 [2],also measured
O=C(NNc1ccccc1)c1cc2ccc(OCc3ccccc3)cc2oc1=O,41.4,–,–
O=C(Nc1ccccc1Cc1ccccc1)c1cc2ccc(OCc3ccccc3)cc2oc1=O,51.9,–,–
O=C(NCc1ccccc1)c1cc2ccc(OCc3ccccc3)cc2oc1=O,–,Not Active,–
N#Cc1c(F)c(F)c(NC(=O)c2cc3ccccc3oc2=O)c(F)c1F,16,–,–
CN(C(=O)c1cc2ccccc2oc1=O)c1ccccc1,–,Not Active,–
N#Cc1c(F)c(F)c(NC(=O)c2cc3ccc(OCc4ccccc4)cc3oc2=O)c(F)c1F,61.4,–,–
O=C(Nc1ccccc1Cc1ccccc1)c1cc2ccc(OCc3ccc(F)cc3)cc2oc1=O,55.8,–,IC50 [3]: Not Active; Ratio IC50 [4]: < 0.56
Cc1cccc(Cl)c1NC(=O)c1cc2ccc(OCc3ccccc3)cc2oc1=O,49.7,–,–
O=C(NC1CCCCC1)c1cc2ccc(OCc3ccccc3)cc2oc1=O,–,Not Active,–
COc1ccc(NC(=O)c2cc3ccc(OCc4ccccc4)cc3oc2=O)cc1OC,–,Not Active,–
Cc1cccc(Cl)c1NC(=O)c1cc2ccc(OCc3ccc(F)cc3)cc2oc1=O,59.6,–,–
CN(C(=O)c1cc2ccc(OCc3ccccc3)cc2oc1=O)c1ccccc1,–,Not Active,–
CC(C)NC(=O)c1cc2ccc(OCc3ccccc3)cc2oc1=O,63.5,–,IC50 [3]: Not Active; Ratio IC50 [4]: < 0.63
CC(C)CNC(=O)c1cc2ccccc2oc1=O,–,Not Active,–
O=C(NCCN1CCOCC1)c1ccc(Cl)cc1 [MOCLOBEMIDE],–,–,IC50 [5]: Not Active
CC(C)NC(=O)c1cc2ccccc2oc1=O,–,Not Active,–

SMILES,IC50 [1] [µM],IC50 [2],also measured
C#CCNC(=O)c1cc2ccccc2oc1=O,–,Not Active,IC50 [3]: Not Active
CC(C)c1ccc(NC(=O)c2cc3ccc(OCc4ccccc4)cc3oc2=O)cc1,60.9,–,–
N#Cc1c(F)c(F)c(NC(=O)c2cc3ccc(OCc4ccc(F)cc4)cc3oc2=O)c(F)c1F,58.5,–,–
COc1ccc(NC(=O)c2cc3ccc(OCc4ccc(F)cc4)cc3oc2=O)cc1OC,49.2,–,–
COc1ccc(NC(=O)c2cc3ccc(OCc4ccccc4)c(C)c3oc2=O)cc1OC,48.9,–,–
COc1cc(NC(=O)c2cc3ccc(OCc4ccc(F)cc4)cc3oc2=O)cc(OC)c1,52.6,–,–
CN(Cc1ccccc1)C(=O)c1cc2ccccc2oc1=O,–,Not Active,IC50 [3]: Not Active
O=C(c1cc2ccccc2oc1=O)N(c1ccccc1)c1ccccc1,–,Not Active,IC50 [3]: Not Active
O=C(NC1CCCCC1)c1cc2ccccc2oc1=O,–,Not Active,–
O=C(Nc1c(F)c(F)c(F)c(F)c1F)c1cc2ccccc2oc1=O,–,Not Active,–
O=C(NCCc1ccccc1)c1cc2ccccc2oc1=O,–,Not Active,IC50 [3]: Not Active
O=C(Nc1c(F)c(F)nc(F)c1F)c1cc2ccccc2oc1=O,11.4,–,–
CC(C)c1ccc(NC(=O)c2cc3ccc(OCc4ccc(F)cc4)cc3oc2=O)cc1,–,Not Active,IC50 [3]: Not Active
CC(C)CNC(=O)c1cc2ccc(OCc3ccccc3)cc2oc1=O,58.6,–,–
O=C(Nc1ccccc1Cc1ccccc1)c1cc2ccccc2oc1=O,–,Not Active,–
NCCNC(=O)c1cc2ccccc2oc1=O,–,Not Active,–

# — ChEMBL document CHEMBL1153941, “Synthesis, molecular modeling, and selective inhibitory activity against human monoamine oxidases of 3-carboxamido-7-substituted coumarins” (J Med Chem, 2009)
